From paper PMC12480952 (Nature Communications, 2025)

System: FLAG-tagged, full-length WT BCL-2
Test: Streptavidin pull-down from HEK 293T lysate, FLAG-BCL-2 WT, anti-FLAG western
Format: binding, human
Conditions: biotinylated BAD SAHB 4.2 1 μM, 300 μg lysate, overnight 4 °C
In short: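 HEK 293T cells (DMEM, 10% FBS, penicillin/streptomycin, 2 mM glutamine; mycoplasma-free) were transfected at 70% confluence with 3 μg of plasmid encoding N-FLAG full-length BCL-2 (aa 1–239) and lysed after 24 h in CHAPS buffer. Lysate (300 μg) took 1 μM biotinylated test peptide ± competitor (0.1, 1.0, 10 μM), overnight, 4 °C. Streptavidin agarose capture followed (2 h, room temperature), then PBS and 1% NP-40 washes, LDS elution and anti-FLAG western; three independent repeats.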

CC1(C)CCC(CN2CCN(c3ccc(C(=O)NS(=O)(=O)c4ccc(NCC5CCOCC5)c([N+](=O)[O-])c4)c(Oc4cnc5[nH]ccc5c4)c3)CC2)=C(c2ccc(Cl)cc2)C1 [venetoclax]
displacement of biotin-BAD SAHB 4.2 from FLAG-BCL-2 WT (venetoclax 1 μM): near complete dissociation
displacement of biotin-BAD SAHB 4.2 from FLAG-BCL-2 WT (venetoclax 10 μM): complete dissociation
